The source of these data is ChEMBL document CHEMBL1124685, “Synthesis, DNA-binding properties, and antitumor activity of novel distamycin derivatives” (J Med Chem, 1989).

The subject of one series is HEp-2. The series is described as follows: Tested in vitro for the cytotoxicity as number of viable cells against Hep-2 cell line after 72 hr treatment at conc. of 10E-6. It counts as functional. Particulars: Homo sapiens, HEp-2, 72 h; read-out: ID50 (the source's name). In short, it runs like this:
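Cytotoxicity read as number of viable cells. Hep-2 (MEM) received 72-h continuous drug treatment. L1210 and L1210/L-PAM (RPMI 1640) received 4-h treatment followed by 48-h incubation in drug-free medium. Media contained 10% fetal calf serum, glutamine, streptomycin and penicillin, at 37 °C in humidified 5% CO2.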

For another series, the system named is HeLa. The series is described as follows: Tested in vitro for the dose inhibiting cell proliferation by 50% against HeLa cell line after 24 hr treatment at conc. of 10E-6. In kind it is functional. As to conditions: Homo sapiens, read-out: ID50 (the source's name).
The subject of series [1] is L1210. Nature of the series: Tested in vivo for optimal non-toxic dose against L1210 cell line in CDF1 mice. In kind it is ADME, organism-based. Particulars: mouse. A digest of the protocol: (§1)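 CDF1 mice inoculated intraperitoneally with 10⁵ L1210 or L1210/L-PAM cells per mouse, then treated intraperitoneally after tumor transplant. T/C % = median survival time of treated mice / median survival time of controls × 100. Activity criterion is T/C ≥ 125%. Optimal nontoxic dose (OD) is defined as a dose below LD10.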

For series [2], the system named is L1210/LPAM. The series is described as follows: Tested in vivo for optimal non-toxic dose against L1210/LPAM cell line in CDF1 mice. It counts as ADME, organism-based. Particulars: mouse. In short, it runs like this: as §1
Series [3] concerns L1210/LPAM. Nature of the series: Median survival time of treated to the control was determined in L1210/LPAM cell line. It counts as functional, Mus musculus. In short, it runs like this:
as §1

In series [4] the test system is L1210. Nature of the series: Median survival time of treated to the control mice with L1210 tumor cells. In kind it is functional, Mus musculus. In short, it runs like this:
as §1

Series [5] in a line: Tested in vitro for the resistance index ratio (ID50) of L1210/LPAM to L1210 cell line. In kind it is functional. A digest of the protocol: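 Resistance index = ID50 (L1210/L-PAM) / ID50 (L1210), where ID50 is the dose inhibiting proliferation by 50%. Cells were exposed to drug for 4 h, then incubated 48 h in drug-free medium. Culture was RPMI 1640 with 10% fetal calf serum, glutamine and antibiotics, at 37 °C in 5% CO2.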

Series [6] has as its system L1210. The series is described as follows: Tested in vitro for the cytotoxicity as number of viable cells against L1210 cell line after 4 hr treatment and 48 hr incubation in drug-free medium at conc. of 10E-6. Particulars: Mus musculus, L1210, 4 h treatment, 48 h drug-free incubation; read-out: ID50 (the source's name).
The test system of series [7] is L1210/LPAM. Nature of the series: Tested in vitro for the cytotoxicity as number of viable cells against L1210/LPAM cell line after 4 hr treatment and 48 hr incubation in drug-free medium at conc. of 10E-6. Particulars: Mus musculus, 48 h drug-free incubation, read-out: ID50 (the source's name).
Series [8] relates to L1210. Nature of the series: Median survival time of treated to the control was determined in L1210 cell line. It counts as functional, Mus musculus. In short, it runs like this:
as §1

Molecules are shown by their SMILES.

The T/C is the result in the treated group divided by that in the control group, in per cent. `Cl.Cn1cc(NC(=O)c2cc(NC(=O)c3cc(N(CCCl)CCCl)cn3C)cn2C)cc1C(=O)NCCC(=N)N`: the IC50 in the series with HEp-2 is 1220 nM; in the series with HeLa it was 1950 nM; with L1210 [6], 3530 nM; with L1210/LPAM [7], 4560 nM. Besides, the OD in the series with L1210 [1] was found to be 1.56 M; in the series with L1210/LPAM [2] it was 1.56 mg/kg. The T/C was 122% with L1210/LPAM [3] and 138% in the series on L1210 [4]. Besides, the Ratio in series [5] is recorded as 1.3.
On to `Cl.Cn1cc(NC(=O)c2cc(NC(=O)c3cc(NC(=O)c4cc(N(CCCl)CCCl)cn4C)cn3C)cn2C)cc1C(=O)NCCC(=N)N`, for which the IC50 in the series on HEp-2 stood at 100 nM; in the series with HeLa, 60 nM; in the series with L1210 [6], 80 nM; with L1210/LPAM [7], 70 nM. Also, the OD in the series with L1210 [1] and with L1210/LPAM [2] was 0.39 mg/kg each time. For the same molecule, the T/C in the series on L1210/LPAM [3] is 167%; with L1210 [4], 188%. Moreover, in series [5], the Ratio was 0.87.
Take `Cl.Cn1cc(NC(=O)c2cc(NC(=O)c3cc(NC(=O)c4cc(N(CCCl)CCCl)cs4)cn3C)cn2C)cc1C(=O)NCCC(=N)N`: the IC50 in the series with HEp-2 was found to be 90 nM; in the series on HeLa, 50 nM; with L1210 [6], 1930 nM; in the series with L1210/LPAM [7], 1320 nM. For the same molecule, the OD in the series with L1210 [1] and in the series on L1210/LPAM [2] was 1.56 mg/kg in each case. The figures for the T/C in the series with L1210/LPAM [3] and in the series with L1210 [4] were 111% and 132%, respectively. Also, the Ratio in [5] is 0.69.
`N[C@@H](Cc1ccc(N(CCCl)CCCl)cc1)C(=O)O` [MELPHALAN]: the IC50 stood at 980 nM in the series with HEp-2, 1770 nM with HeLa, 1700 nM in the series with L1210 [6] and 13100 nM with L1210/LPAM [7]. In addition, the OD in the series with L1210 [1] and in the series on L1210/LPAM [2] was 10 mg/kg throughout. The T/C is given as 104% with L1210/LPAM [3] and 192% in the series with L1210 [8]. The Ratio in series [5] turned out to be 7.7.
Turning to `Cn1cc(NC(=O)c2cc(NC(=O)c3cc(NC=O)cn3C)cn2C)cc1C(=O)NCCC(=N)N` [STALLIMYCIN], the IC50 was determined as 97000 nM in the series on HEp-2, 48000 nM in the series with HeLa, 488000 nM in the series with L1210 [6] and 343000 nM in the series on L1210/LPAM [7]. Further, the OD in the series with L1210 [1] and with L1210/LPAM [2] was 200 mg/kg throughout. For the same molecule, the T/C with L1210/LPAM [3] is given as 106%; with L1210 [4], 113%. In series [5], the Ratio stood at 0.7.
As for `Cl.Cn1cc(NC(=O)c2cc(NC(=O)c3cc(NC(=O)c4ccc(N(CCCl)CCCl)cc4)cn3C)cn2C)cc1C(=O)NCCC(=N)N` [TALLIMUSTINE CHLORIDE], the IC50 in the series with HEp-2 stood at 190 nM; in the series with HeLa, 20 nM; in the series on L1210 [6], 1220 nM; in the series on L1210/LPAM [7], 360 nM. For the same molecule, the OD in the series on L1210 [1] and in the series on L1210/LPAM [2] was 3.12 mg/kg in each case. For the same molecule, the T/C with L1210/LPAM [3] was 144%; in the series with L1210 [4], 175%.
